Laboratory results published in the EternaBench riboswitch data.

Test system: MS2 coat protein
Assay: apparent Kd, MS2 coat protein; higher = weaker binding; RNA-MaP array; FMN 200 µM where present
Procedure, shortened: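 Stalled E. coli RNA polymerase transcribed each design on Illumina sequencing-chip clusters. The clusters were titrated with SNAP-549-labelled MS2 coat protein, starting at 0.7 or 1.5 nM and doubling up to 3 µM, first without ligand and then with constant ligand, in 100 mM Tris-HCl pH 7.5, 80 mM KCl, 4 mM MgCl2, BSA, DTT, yeast tRNA and Tween-20. Green signal was normalised to red-channel RNA signal and to the control-cluster median Fmax. The apparent Kd is the median of filtered binding-curve fits made for each cluster.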

[1] = designed as: OFF switch for flavin mononucleotide, no ligand
[2] = ligand present: flavin mononucleotide, designed as: OFF switch for flavin mononucleotide
[3] = designed as: ON switch for flavin mononucleotide, no ligand
[4] = ligand present: flavin mononucleotide, designed as: ON switch for flavin mononucleotide

Sequence | apparent Kd [1] | apparent Kd [2] | apparent Kd [3] | apparent Kd [4]
GGAUCUAUGUAGAAGGCUGUCUUAAAAUAGGACAGAGGAUAUACAUGAGGAUCACCCAUGUACUCCUUUAAAAGGAUCCAAAUA | 5.77 nM | 11 nM |  | 
UGUCGGAGCAGAGGAUAUUACAUGAGGAUCACCCAUGUGUGAACCAAUAGCUGGAAACAGCAAUGUAAGAAGGCUGCUCCGACA | 58.4 nM | 29.2 nM |  | 
GGGUGAUCAGGAUAUACAGAAAUGCGAAAGCAUUUCUGUAAACAUGAGGAUCACCCAUGUAGAAGGAAACUUCA | 17.9 nM | 13.8 nM |  | 
AUGCGGUCAGGAUAUGCAUGGCGGGACUUGCGUCGUGGCGUGGAGAAGGGACAUGAGGAUCACCCAUGUGGAGC | 53.5 nM | 50.4 nM |  | 
UUUGUUUUGGUAGGAUAUACUUUUAAUUUCUCUUUCCUUACAUGAGGAUCACCCAUGUUUACAUUGUAGAAGGACCACUUUGUU | 21.8 nM | 19.2 nM |  | 
CGCGAUGCGGUUGGCCCUGGGCGAGAGGAUAUGGGCAGCAGGACAUGAGGAUCACCCAUGUUCUCUCAGAAGGCUCGAGCAGGC |  |  | 247 nM | 24.5 nM
GCUCUAUGCUAGAAGGCGUGAAACAUGAGGAUCACCCAUGUCAAAGACGUGAGGAUAUAGCAUAGAGCAAAAGUGCGAAAGCAC |  |  | 5.49 nM | 5.29 nM
AAACAUGUCCGAGGAUAUCUGGAAACAUUUCCGAGAGAAGGCGGACAUGAGGAUCACCCAUGUCUCUCCUCAUCAAAUCCAAGU | 8.44 nM | 80.7 nM |  | 
CUUUUGUGAGGAUAUUAGUAGUAAUUAAAUAAAAUUACUACUGAGAAGGCACAUGAGGAUCACCCAUGUUCCUC | 33.9 nM | 158 nM |  | 
UAUAUAUAGUAAGGAUAUGUAUAUAUUUUAGAAACAGAAGGUACUGACAUGAGGAUCACCCAUGUUUUAGUGUGGGCAUGUAGA | 69.2 nM | 89.7 nM |  | 
CCACGUCACAUGAACAUGAGGAUCACCCAUGUAAAUUCUCAUGAGGAUAUGGAUCCUAAUUGGAUCCAGAAGGCGUGGACGUGG |  |  | 1070 nM | 461 nM
UAGAGAGGAAGCGAGGAUAUCGUGUGAGGAACAUGAGGAUCACCCAUGUGUGAUGUUGAGAGAGACGAGAAGGCGCAGGAAAUUA |  |  | 205 nM | 72.6 nM
ACCUCACAUGAGGAUCACCCAUGUUAGGAUAUAUAAUCGUCGGCCUAGGGCCGGAGAUAUAGAAGGAGCAUAAC | 16.9 nM | 19.7 nM |  | 
AAACAUGUCCGAGGAUAUCUGGAAACAUUUUCAAGAGAAGGCGGACAUGAGGAUCACCCAUGUCUCUCCUCAUCAACUAUAAAU | 8.24 nM | 60.6 nM |  | 
GCACGGCAUGUAGGAUAUCGAGCUCAAAGAGCUCGAGAAGGACAUGAGGAUCACCCAUGUGCUCACAGACAGUGAGCGCUGUGC | 25.1 nM | 91.5 nM |  | 
GCCUCACAUGAGGAUCACCCAUGUCAGGAUAUAGGAGACGGUAGCUUUGCUGCCUUCGCUAGAAGGGACUGGCU | 33.5 nM | 55.4 nM |  | 
UAUUCUAGAUAGGAUAUACUUUAUUUUUUUUUCGUAGAAGGAUCUACAUGAGGAUCACCCAUGUUAACAGCAGU | 55.5 nM | 50.8 nM |  | 
UGCGGUAGAGGAUAUACAUUGAAUUUGAUUCAUGUAAAACUACAUGAGGAUCACCCAUGUAGAAGGCUAUCGCU | 17.4 nM | 36.1 nM |  | 
GCCAUCGCAUGAGGAUAUGCUCGGGUUUCCCGAGCAGAAGGCAUGCCAUAAGACAUGAGGAUCACCCAUGUAGUUAAGAUGGCA |  |  | 5.36 nM | 5.4 nM
CAACCGUUGCAGAAGGUUAAAUAAAUUCUCUUCUUGUUUACAUGAGGAUCACCCAUGUUUUUGUUGAAGGAUAUGCAAGGGUUG | 5.59 nM | 5.79 nM |  | 
CUGUUUGUAGGAUAUACAUGCGGAACCCUCUUCAUGGAAAGACAUGAGGAUCACCCAUGUAGAAGGAUGAAGAG | 19.7 nM | 17.9 nM |  | 
UAAUUACAUGAGGAUCACCCAUGUGAGGAUAUGUCCAUAUUCGGCAAAUCGGAUAUGGACAGAAGGCACACCGG | 56.3 nM | 141 nM |  | 
GUAGCUAUCGGAGGAUAUCCUUAGCGGAAACGCACAUGAGGAUCACCCAUGUAAAUAAAUAAUUGGGAGAAGGCCGAUAGCUAC |  |  | 107 nM | 16.8 nM
CUUAUGUGAGGAUAUGUACAGAAAAAACUGGGUGUAACUGUACAGAAGGCACAUGAGGAUCACCCAUGUGCCUU | 16.9 nM | 13.8 nM |  | 
AAAUUAAGAAGAGGAUAUUGACAUGAGGAUCACCCAUGUAUUUGGGAAUGUUUACUGAAUUCUUACGAGAAGGUUUACGAACUU | 191 nM | 132 nM |  | 
UGUCAGUAACAAGGAUAUUGGAGUUAAUGGCUACGAGAAGGUGUUACAUGAGGAUCACCCAUGUCCUCGCCUGUAGCAAGGACA | 87.2 nM | 567 nM |  | 
GCACGAGACUAAGGAUAUGGUGUACCUACAUGUAACAUGAGGAUCACCCAUGUGGUAAGUAUGAUUCAGAAGGUAGAGACGUGC |  |  | 33.2 nM | 20 nM
GGGAGGGAUACAGGAUAUAUGACAUGAGGAUACAUGAGACAUACAAACAUGAGGAUCACCCAUGUAUAGAAGGGUAAGGGAGGG | 173 nM | 240 nM |  | 

Sequence | apparent Kd [1] | apparent Kd [2] | apparent Kd [3] | apparent Kd [4]
GAUCAACAUGAGGAUCACCCAUGUGAGGAUAUGGACUUGCCCACUUAACCAUUAGAGUCUAGAAGGCGCAUCUA | 27 nM | 29.9 nM |  | 
UCUCAACAUGAGGAUCACCCAUGUGAGGAUAUGAUGCAGCAGUGGUCUACGCUGUGCAUCAGAAGGCACAUGUG | 137 nM | 48.2 nM |  | 
AUAUAUAUAUCAGGAUAUGGACAGGCCUGUCCGUAUUGAGACAGUAACAUGAGGAUCACCCAUGUCCAGAAGGGAUAUAUAUAU | 51.5 nM | 59.2 nM |  | 
AUGUUGAGCAGUGUAUUAAGAUCACAUGAGGAUCACCCAUGUAGAAGGCACGAGCUGAUCGCUCGUGAGGAUAUACAUCACUGC | 10.3 nM | 110 nM |  | 
GCUGAUGCAGGAUAUAUAUGAAGCGUUCGAAUAGAAUGCGAACAUGAGGAUCACCCAUGUAGAAGGGCAUUGGC | 14.6 nM | 20.1 nM |  | 
AGAUUUAAUGAGGAUAUCGUAUUGGAUAUAGUGCGAGAAGGCAUUACAUGAGGAUCACCCAUGUUUUGUUGGGA | 31.8 nM | 74.1 nM |  | 
UGUAUCUAGUAAGGAUAUACUAUUGAUUCAAUUGUAGAAGGUACAGACAUGAGGAUCACCCAUGUAGUUAUGGAUAUUAGAUAU |  |  | 74.1 nM | 42.3 nM
AGACUUGCAGGAUAUACAUGAGGAUCACCCAUGUAUGUAAACUUAUGCGGUGUGACCUGUAGAAGGGUAGGCGU | 21.1 nM | 24.2 nM |  | 
GGUCCGUAACAGAAGGCCGUAACUGGCGGUGGCGGAGGAUAUGUGGGCGGCCCUUGACAACAUGAGGAUCACCCAUGUAUGUAA |  |  | 41.3 nM | 113 nM
GCCCUAAGGCGGGCCGACCAUACAUGAGGAUCACCCAUGUCGAGAAGGUGCUCACGGGUGGGUGGCAAGGAUAUCGGGUCGGAU |  |  | 77.1 nM | 41.4 nM
GGCACUGUAGGAUAUACAUGAACAAUUGGUAUCCUCAGUCCACAUGAGGAUCACCCAUGUAGAAGGAUAGAAAA | 58.6 nM | 46.1 nM |  | 
GUAUAUAUUACAUGAGGAUCACCCAUGUCAGAACGGGUAAUCAGAAGGUAUUAUUAGAGAAAGGGUAAGGAUAUGAUUAUAUAU |  |  | 605 nM | 224 nM
UUCCUACAUGAGGAUCACCCAUGUGAGGAUAUGCAUCGUAUUAUUCUCGUAUGUAGUAGCAGAAGGCGCAUUGG | 25.9 nM | 89.6 nM |  | 
GCUGUGGCAUGAGGAUAUGGUCAGGUUUCCUGACCAGAAGGCAUGUCAAUAGACAUGAGGAUCACCCAUGUAGUUAACACAGCA |  |  | 514 nM | 45.9 nM
GUUUAUUUACAGAAGGUGUUUUACAUGAGGAUCACCCAUGUUUAAAGGUAUAAAGAAUUUAUUUACAAGGAUAUGUACAAUUUU |  |  | 34.1 nM | 22.1 nM
UGAAGUGGCGACAUGAGGAUCACCCAUGUAUGGUAUUCAACCAGAAGGCAUGUUGAGGAAUUACAUGAGGAUAUGGGAGAUCUA |  |  | 314 nM | 121 nM
UUGGACGUCGUAGGAUAUGUAGGAUAUUCCUACAUGAGGAUCACCCAUGUUGACAUGGAAGAAGGAUAGAAGGACGAUGUCCAU |  |  | 624 nM | 81.5 nM
CAAUUGGCACAGAAGGGUGACAUGAGGAUCACCCAUGUAGCGUGGCUCUCAGGAGGAGCCACGCCACAGGAUAUGUGCGGGCAC |  |  | 33.2 nM | 63.2 nM
ACCUCACAUGAGGAUCACCCAUGUUAGGAUAUCUCGGCGCCCUGCAGGCAGUGGCACCAGAGAAGGAACGUGCA | 22.5 nM | 25.3 nM |  | 
AUUAUUAAGGUAGGAUAUAGUAUAAUAAUUAAAUUAGAAGGAUCUCACAUGAGGAUCACCCAUGUAAGAGGAUCACCCAUGUAU | 10.3 nM | 10.4 nM |  | 
CAGUACUGAGGAUAUACAUGAGGAUCACCCAUGUGUUCCAGCUAGGAAUCUAGCAAAAGUAGAAGGCAGUACUG | 25.9 nM | 449 nM |  | 
AUUAUAUAGGAAGGAUAUAGAAUAUUAUUUUAACAUGAGGAUCACCCAUGUAACCUUAUGUGUAGCUAGAAGGUCCAUUUGUUA |  | 315 nM |  | 
GGAUAGGACAGAGGAUAUACGUGCUAGAGAAACUAGCAAAAUUUCCUCACAUGAGGAUCACCCAUGUAGAAGGCUGUCCUAUCG | 14.5 nM | 543 nM |  | 
GUGCGAGCCACAGGAUAUCUACAAAUUUACUGUAGAGAAGGGUGACCUCGUGCACCACAUGAGGAUCACCCAUGUAACUAGGCG |  |  | 26.3 nM | 53 nM
UGGUACUAGGGAGGAUAUGGGAAGAUACAUGAGGAUCACCCAUGUUUAAGAAUGCCAAGAGGCAACUAGAAGGCCCUAGUACCU |  |  | 384 nM | 17.8 nM
CGUGGACUAGGAUAUUUACGAGGCUACAUGAGGAUCACCCAUGUGUUCUCGAGUACCAUGAAAGAAGGAGUAGCGA | 12.6 nM | 14 nM |  | 
AAUGAGCAGUAGAAGGCAUGUCUACGGACAUGAGGAUCACCCAUGUUGUGAAUCCGAAAGGAGCGUGAGGAUAUACUGCUCUAA |  |  | 85.6 nM | 18.8 nM
